Assay [1] has as its target T1, Isoleucine--tRNA ligase (Staphylococcus aureus) (UniProt P41972).
T1 sequence (whole entry): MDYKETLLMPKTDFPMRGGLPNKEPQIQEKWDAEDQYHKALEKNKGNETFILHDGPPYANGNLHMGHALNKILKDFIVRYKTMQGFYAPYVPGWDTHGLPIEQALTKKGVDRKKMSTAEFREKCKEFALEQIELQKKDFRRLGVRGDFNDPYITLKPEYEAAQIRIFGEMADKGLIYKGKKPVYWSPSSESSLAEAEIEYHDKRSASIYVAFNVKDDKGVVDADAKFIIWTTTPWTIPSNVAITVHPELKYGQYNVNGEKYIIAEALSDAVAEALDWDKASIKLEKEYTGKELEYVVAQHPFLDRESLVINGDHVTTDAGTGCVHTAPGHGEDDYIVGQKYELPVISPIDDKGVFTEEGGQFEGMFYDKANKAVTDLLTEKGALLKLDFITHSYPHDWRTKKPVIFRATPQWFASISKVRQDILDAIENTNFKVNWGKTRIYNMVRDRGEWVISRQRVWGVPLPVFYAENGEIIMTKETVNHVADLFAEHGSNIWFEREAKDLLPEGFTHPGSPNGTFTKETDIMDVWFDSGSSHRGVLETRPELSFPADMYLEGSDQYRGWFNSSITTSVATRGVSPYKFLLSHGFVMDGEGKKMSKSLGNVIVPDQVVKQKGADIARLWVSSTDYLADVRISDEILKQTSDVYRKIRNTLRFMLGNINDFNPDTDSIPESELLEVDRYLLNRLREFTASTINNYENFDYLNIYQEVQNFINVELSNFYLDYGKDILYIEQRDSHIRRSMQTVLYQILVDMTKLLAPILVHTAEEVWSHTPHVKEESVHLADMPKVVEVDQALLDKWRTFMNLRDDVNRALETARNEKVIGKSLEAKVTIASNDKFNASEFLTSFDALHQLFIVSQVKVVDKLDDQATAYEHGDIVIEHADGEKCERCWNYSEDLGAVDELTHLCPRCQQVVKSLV
Kind of assay: Compound (100 uM) was evaluated for its inhibitory activity against Isoleucyl-tRNA synthetase from staphylococcus aureus WCUH29.

For assay [2], the target named is T2, Isoleucyl-tRNA synthetase (Rattus norvegicus) (UniProt O35880).
T2 sequence (whole entry): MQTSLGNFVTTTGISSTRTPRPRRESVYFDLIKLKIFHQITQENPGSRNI
As to the kind of experiment: Compound (100 uM) was evaluated for its inhibitory activity against Isoleucyl-tRNA synthetase from rat liver.

Assay [3] relates to Staphylococcus aureus. As to the kind of experiment: Compound (100 uM) was evaluated for its inhibitory activity against VRS (valyl tRNA synthetase) from staphylococcus aureus WCUH29; no inhibition.
For assay [4], the system named is Leucine--tRNA ligase (Staphylococcus aureus). As to the kind of experiment: Compound (100 uM) was evaluated for its inhibitory activity against Leucyl-tRNA synthetase from staphylococcus aureus WCUH29; no inhibition.
Another assay addresses T3, Isoleucine--tRNA ligase (Staphylococcus aureus, UniProt P41972).
T3 sequence (P41972 whole entry): T1 sequence (whole entry)
Kind of assay: Compound was evaluated for its inhibitory activity against Isoleucyl-tRNA synthetase from staphylococcus aureus WCUH29.

Assay [5] addresses T4, Isoleucyl-tRNA synthetase (Rattus norvegicus, UniProt O35880).
T4 sequence (O35880 whole entry): T2 sequence (whole entry)
As to the kind of experiment: Compound was evaluated for its inhibitory activity against Isoleucyl-tRNA synthetase from rat liver.

For assay [6], the system named is Escherichia coli. Kind of assay: Compound was evaluated for the antibacterial activity against Escherichia coli 120 AcrAB-. It counts as functional. The procedure, abridged:
(§1)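 Broth microdilution MIC. Compounds in DMSO, diluted 1:10 in water to a 256 µg mL-1 stock, then serially diluted in supplemented cation-adjusted Mueller Hinton broth. Each well received an equal volume of isolate suspension (~1 × 10^6 cfu mL-1). Final concentrations were 0.06–64 µg mL-1. Plates were incubated at 35 °C in ambient air for 18–24 h, and the MIC was read with a mirror reader.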

For assay [7], the system named is Escherichia coli. As to the kind of experiment: Compound was evaluated for the antibacterial activity against Escherichia coli 763 AcrABEFD. It counts as functional. The procedure, abridged: as §1
In assay [8] the test system is Enterococcus faecalis. As to the kind of experiment: Compound was evaluated for the antibacterial activity against Enterococcus faecalis 1. It counts as functional. Put shortly:
as §1

Assay [9] has as its system Enterococcus faecalis. As to the kind of experiment: Compound was evaluated for the antibacterial activity against Enterococcus faecalis 7. It counts as functional. The procedure, abridged:
as §1

Assay [10] has as its system Haemophilus influenzae. As to the kind of experiment: Compound was evaluated for the antibacterial activity against Haemophilus influenzae NEMC1. It counts as functional. The procedure, abridged:
as §1

In assay [11] the test system is Haemophilus influenzae. As to the kind of experiment: Compound was evaluated for the antibacterial activity against Haemophilus influenzae Q1. It counts as functional. The procedure, abridged: as §1
Another assay has as its system Moraxella catarrhalis. Kind of assay: Compound was evaluated for the antibacterial activity against Moraxella catarrhalis 1502. It counts as functional. The procedure, abridged: as §1
For assay [12], the system named is Staphylococcus aureus. Kind of assay: Compound was evaluated for the antibacterial activity against Staphylococcus aureus WCUH 29. It counts as functional. Put shortly:
as §1

The test system of assay [13] is Staphylococcus aureus. Kind of assay: Compound was evaluated for the antibacterial activity against Staphylococcus aureus oxford. It counts as functional. The procedure, abridged:
as §1

Assay [14] relates to Streptococcus pneumoniae. As to the kind of experiment: Compound was evaluated for the antibacterial activity against Streptococcus pneumoniae 1629. It counts as functional. Put shortly:
as §1

Assay [15] relates to Streptococcus pneumoniae. Kind of assay: Compound was evaluated for the antibacterial activity against Streptococcus pneumoniae ERY2. It counts as functional. Put shortly:
as §1

The subject of assay [16] is Streptococcus pneumoniae. Kind of assay: Compound was evaluated for the antibacterial activity against Streptococcus pneumoniae N1387. It counts as functional. Put shortly:
as §1

Assay [17] in a line: Compound was evaluated for its inhibitory activity against VRS (valyl tRNA synthetase) from staphylococcus aureus WCUH29.
For assay [18], the system named is Leucine--tRNA ligase (Staphylococcus aureus). Kind of assay: Compound (100 uM) was evaluated for its inhibitory activity against Leucyl-tRNA synthetase from staphylococcus aureus WCUH29.
The test system of assay [19] is Staphylococcus aureus. As to the kind of experiment: Compound (100 uM) was evaluated for its inhibitory activity against VRS (valyl tRNA synthetase) from staphylococcus aureus WCUH29.
For assay [20], the system named is Staphylococcus aureus. As to the kind of experiment: Compound (10 uM) was evaluated for its inhibitory activity against VRS (valyl tRNA synthetase) from staphylococcus aureus WCUH29; no inhibition.
Assay [21] relates to Leucine--tRNA ligase (Staphylococcus aureus). As to the kind of experiment: Compound (10 uM) was evaluated for its inhibitory activity against Leucyl-tRNA synthetase from staphylococcus aureus WCUH29; no inhibition.

Values after ≈ are worked out from the molar mass of the structure shown. Active and inactive are the calls of the source. The rule behind the calls is not given here.

Usually inhibition stands for the change of the read-out against control, counted positive when it falls. Regarding `CC[C@H](C)CC(=O)NS(=O)(=O)CC(=O)N[C@@]1(C(=O)OCc2ccccc2)[C@@H](OC(=O)C[C@@H](C)CC)C[C@H]2C(C(N)=O)=CN(C)C[C@H]21`, the values for the inhibition (in assay [1]; in assay [2]; with Staphylococcus aureus [3]) were 19%, 20% and 6%, respectively. Further, in [4], the inhibition result was “inactive”.

On to `CC[C@H](C)CC(=O)NS(=O)(=O)CC(=O)N[C@@]1(C(=O)OC)[C@@H](OC(=O)C[C@@H](C)CC)C[C@H]2C(C(N)=O)=CN(C)C[C@H]21`, for which the inhibition in [1] came out at 18%; in [2], 9%. For the same compound, the inhibition entry (with Staphylococcus aureus [3]; in assay [4]) was “inactive” throughout.

As a reminder, the IC50 is the concentration that inhibits the measured activity by half. Low values mean greater potency in that assay, high ones weaker potency in that assay. On to `CC[C@H](C)CC(=O)NS(=O)(=O)CC(=O)N[C@]1(C(=O)O)[C@@H]2CN(C)C=C(C(N)=O)[C@@H]2C[C@@H]1O`, for which the IC50 was 3270 nM against Isoleucine--tRNA ligase and 22300 nM in assay [5]. Further, in the assay with Staphylococcus aureus [3], the inhibition entry is “inactive”.

Turning to `CC[C@H](C)[C@H](N)C(=O)NS(=O)(=O)CC(=O)N[C@]1(C(=O)O)[C@@H]2CN(C)C=C(C(N)=O)[C@@H]2C[C@@H]1O`, the MIC with Escherichia coli [6] is over 64 µg/mL; against Escherichia coli [7], over 64 µg/mL; in the assay on Enterococcus faecalis [8] it was over 64 µg/mL; in the assay on Enterococcus faecalis [9], over 64 µg/mL; against Haemophilus influenzae [10], 64 µg/mL (≈ 131 µM); in the assay with Haemophilus influenzae [11] it was 64 µg/mL (≈ 131 µM). For the same compound, the MIC in the assay with Moraxella catarrhalis was over 64 µg/mL; with Staphylococcus aureus [12] it was over 64 µg/mL; in the assay on Staphylococcus aureus [13] it was over 64 µg/mL; with Streptococcus pneumoniae [14] it was over 64 µg/mL; against Streptococcus pneumoniae [15] it was 64 µg/mL (≈ 131 µM); against Streptococcus pneumoniae [16], over 64 µg/mL. Also, the results for the IC50 (against Isoleucine--tRNA ligase; in [5]; in [17]) were 14 nM, 4.2 nM and 126 nM, respectively.

In the case of `CC[C@H](C)CC(=O)NS(=O)(=O)CC(=O)N[C@]1(C(=O)OC)[C@@H]2CN(C)C=C(C(N)=O)[C@@H]2C[C@@H]1O`, the inhibition was determined as 23% in [1], 25% in assay [2] and 13% in [18]. The inhibition result with Staphylococcus aureus [3] is “inactive”.

As for `CC[C@H](C)[C@H](N)C(=O)NS(=O)(=O)CC(=O)N[C@]1(C(=O)OC)[C@@H]2CN(C)C=C(C(N)=O)[C@@H]2C[C@@H]1O`, the IC50 at Isoleucine--tRNA ligase came out at 60 nM; in assay [5], 17 nM. In the assay on Staphylococcus aureus [19], the inhibition is 40%.

Take `CC[C@H](C)[C@H](NC(=O)OCc1ccccc1)C(=O)NS(=O)(=O)CC(=O)N[C@@]1(C(=O)OC)[C@@H](OC(=O)[C@@H](NC(=O)OCc2ccccc2)[C@@H](C)CC)C[C@H]2C(C(N)=O)=CN(C)C[C@H]21`: the inhibition in [1] was determined as 46%. For the same compound, inhibition in [5] was half-maximal at 500 nM (IC50). In addition, the inhibition entry (with Staphylococcus aureus [3]; in assay [4]) was “inactive” each time.

With `CC(C)C[C@H](N)C(=O)NS(=O)(=O)CC(=O)N[C@]1(C(=O)O)[C@@H]2CN(C)C=C(C(N)=O)[C@@H]2C[C@@H]1O`, the MIC with Escherichia coli [6] was over 64 µg/mL; against Escherichia coli [7] it was over 64 µg/mL; against Enterococcus faecalis [8], over 64 µg/mL; in the assay on Enterococcus faecalis [9] it was over 64 µg/mL; against Haemophilus influenzae [10], 64 µg/mL (≈ 131 µM); against Haemophilus influenzae [11] it was 64 µg/mL (≈ 131 µM). The MIC was over 64 µg/mL in the assay on Moraxella catarrhalis; over 64 µg/mL with Staphylococcus aureus [12]; over 64 µg/mL against Staphylococcus aureus [13]; 32 µg/mL (≈ 65.4 µM) in the assay on Streptococcus pneumoniae [14]; 16 µg/mL (≈ 32.7 µM) in the assay on Streptococcus pneumoniae [15]; 64 µg/mL (≈ 131 µM) with Streptococcus pneumoniae [16]. The results for the IC50 (against Isoleucine--tRNA ligase; in [5]; in assay [17]) were 910 nM, 68 nM and 290 nM, respectively.

On to `CC[C@H](C)[C@H](N)C(=O)NS(=O)(=O)CC(=O)N[C@]1(C(=O)OCc2ccccc2)[C@@H]2CN(C)C=C(C(N)=O)[C@@H]2C[C@@H]1O`, for which the IC50 stood at 120 nM against Isoleucine--tRNA ligase and 25 nM in assay [5]. For the same compound, the inhibition result (with Staphylococcus aureus [20]; in assay [21]) was “inactive” throughout.

For the compound `CC(C)[C@H](N)C(=O)NS(=O)(=O)CC(=O)N[C@]1(C(=O)O)[C@@H]2CN(C)C=C(C(N)=O)[C@@H]2C[C@@H]1O`, the half-maximal inhibitory concentration (IC50) at Isoleucine--tRNA ligase is 37 nM; in assay [5], 2.9 nM; in assay [17] it was 30 nM.

Take `CC[C@H](C)CC(=O)NS(=O)(=O)CC(=O)N[C@@]1(C(=O)O)[C@@H](OC(=O)C[C@@H](C)CC)C[C@H]2C(C(N)=O)=CN(C)C[C@H]21`: the IC50 was determined as 14600 nM on Isoleucine--tRNA ligase and 6100 nM in [5]. This compound also registered an inhibition in the assay with Staphylococcus aureus [19] of 65%.
